Results gathered from unrelated publications.
Protocols differ between the studies behind these lines.
Organism: Plasmodium falciparum
Observed: parasite growth
Technique: SYBR Green

Cn1cc2c3c1C(=O)C(NCCc1ccc(O)cc1)=CC3=NCC2 — IC50 (DD2; blood stage): 2380 nM
COCC(=O)N1CCC[C@H](C(=O)NCc2nc(-c3ccc(C)cc3)cs2)C1 — EC50 (DD2; 72 h; blood stage): 15 nM
COC1=CC2=[N+](C)CCc3c[nH]c(c32)C1=O — IC50 (W2; blood stage): 1520 nM
COCC(=O)N1CCC[C@@H](C(=O)NCc2nc(-c3ccccc3)cs2)C1 — EC50 (DD2; 72 h; blood stage): 7000 nM
CCOC(=O)C1=C(C)NC2=C(C(=O)OC(c3ccc(OC)c(OC)c3)C2)C1c1ccccc1C (mixture of isomers) — EC50 (3D7; blood stage): 40 to 190 nM
O=C(/C=C/c1cn(Cc2cn(-c3ccnc4cc(Cl)ccc34)nn2)c2ccccc12)c1ccc(Br)cc1 — inhibition (3D7; 5 µM; blood stage): 12.9%
COC(CNC1=CC2=NCCc3c[nH]c(c32)C1=O)c1c[nH]c2ccccc12 (centres unmarked) — IC50 (W2; blood stage): 1120 nM
O=C(/C=C/c1cn(Cc2cn(-c3ccnc4cc(Cl)ccc34)nn2)c2ccccc12)c1ccccc1Cl — inhibition (3D7; 5 µM; blood stage): 42.4%
CCOCC(=O)N1CCC[C@H](C(=O)NCc2nc(-c3ccccc3)cs2)C1 — EC50 (DD2; 72 h; blood stage): 24 nM
CCN(CC)CCCC(C)Nc1ccnc2cc(Cl)ccc12 (centres unmarked) — IC50 (3D7; 96 h; blood stage): 4.8 nM
O=C(/C=C/c1cn(Cc2cn(-c3ccnc4cc(Cl)ccc34)nn2)c2ccccc12)c1ccccc1Br — inhibition (3D7; 10 µM; blood stage): 47.4%
NC1=CC2=NCCc3c[nH]c(c32)C1=O — IC50 (DD2; blood stage): 478 nM
O=C(/C=C/c1cn(Cc2cn(-c3ccnc4cc(Cl)ccc34)nn2)c2ccccc12)c1ccccc1[N+](=O)[O-] — inhibition (3D7; 10 µM; blood stage): 26.1%
O=C1C(NCCc2c[nH]c3ccccc23)=CC2=NCCc3c[nH]c1c32 — IC50 (W2; blood stage): 716 nM
Cc1cc(Nc2ccc(S(F)(F)(F)(F)F)cc2)n2nc(C(C)(F)F)nc2n1 — EC50 (72 h): 5.7 nM
O=C(/C=C/c1cn(Cc2cn(-c3ccnc4cc(Cl)ccc34)nn2)c2ccccc12)c1cccs1 — inhibition (3D7; 5 µM; blood stage): 32.1%
COCC(=O)N1CCC[C@H](C(=O)NCc2nc(-c3ccc(OC)cc3)cs2)C1 — EC50 (DD2; 72 h; blood stage): 20 nM
COc1ccccc1C(=O)/C=C/c1cn(Cc2cn(-c3ccnc4cc(Cl)ccc34)nn2)c2ccccc12 — inhibition (3D7; 5 µM; blood stage): 56.8%
O=C1c2[nH]cc3c2C(=NCC3)c2c(-c3ccc(O)cc3)c[nH]c21 — IC50 (W2; blood stage): 4540 nM
CCOCC(=O)N1CCC[C@H](C(=O)NCc2nc(-c3ccc(C#N)cc3)cs2)C1 — EC50 (DD2; 72 h; blood stage): 5.8 nM
